This note sets out measurements from ChEMBL document CHEMBL4334471, “Discovery of 1,8-disubstituted-[1,2,3]triazolo[4,5-c]quinoline derivatives as a new class of Hippo signaling pathway inhibitors” (Bioorg Med Chem Lett, 2019).

The subject of one experiment is A549. The experiment can be described thus: Upregulation of CYR61 in human A549 cells incubated for 24 hrs by qRT-PCR analysis. It counts as functional, cell-based. Background: In qPCR the cycle at which signal appears reflects the starting amount.
The target in experiment [1] is Protein kinase C alpha type (Homo sapiens) (UniProt P17252). Briefly: Inhibition of recombinant human full length PKCalpha assessed as residual activity at 10 uM using histone H1 as substrate incubated for 40 mins in presence of [gamma33P]ATP by scintillation counting based radiometry assay relative to control.
For experiment [2], the target named is cGMP-dependent protein kinase 1 (Homo sapiens) (UniProt Q13976). Briefly: Inhibition of recombinant full-length human PKG1alpha assessed as residual activity at 10 uM using RRRLSFAEPG as substrate incubated for 40 mins in presence of [gamma33P]ATP by scintillation counting based radiometry assay relative to control.
Experiment [3] concerns the target Serine/threonine-protein kinase ULK1 (Homo sapiens) (UniProt O75385). The experiment can be described thus: Inhibition of recombinant human ULK1 (1 to 314 residues) assessed as residual activity at 10 uM using casein as substrate incubated for 40 mins in presence of [gamma33P]ATP by scintillation counting based radiometry assay relative to control.
The species entered for another experiment is Homo sapiens. The experiment can be described thus: Inhibition of recombinant human Ros V2262A mutant (1883 to end residues) assessed as residual activity at 10 uM using KKKSPGEYVNIEFG as substrate incubated for 40 mins in presence of [gamma33P]ATP by scintillation counting based radiometry assay relative to control.
Experiment [4] concerns the target Serine/threonine-protein kinase Nek7 (Homo sapiens) (UniProt Q8TDX7). Briefly: Inhibition of recombinant human NEK7 (2 to end residues) assessed as residual activity at 10 uM using FLAKSFGSPNRAYKK as substrate measured after 40 mins in presence of [gamma33P]ATP by scintillation counting based radiometry assay relative to control.
In experiment [5] the target is Serine/threonine-protein kinase TAO2 (Homo sapiens) (UniProt Q9UL54). The experiment can be described thus: Inhibition of recombinant human TAO2 (1 to 320 residues) assessed as residual activity at 10 uM using myelin basic protein as substrate incubated for 40 mins in presence of [gamma33P]ATP by scintillation counting based radiometry assay relative to control.
Serine/threonine-protein kinase TAO2 (Homo sapiens), sequence (Q9UL54 whole entry, the tested form may be a part): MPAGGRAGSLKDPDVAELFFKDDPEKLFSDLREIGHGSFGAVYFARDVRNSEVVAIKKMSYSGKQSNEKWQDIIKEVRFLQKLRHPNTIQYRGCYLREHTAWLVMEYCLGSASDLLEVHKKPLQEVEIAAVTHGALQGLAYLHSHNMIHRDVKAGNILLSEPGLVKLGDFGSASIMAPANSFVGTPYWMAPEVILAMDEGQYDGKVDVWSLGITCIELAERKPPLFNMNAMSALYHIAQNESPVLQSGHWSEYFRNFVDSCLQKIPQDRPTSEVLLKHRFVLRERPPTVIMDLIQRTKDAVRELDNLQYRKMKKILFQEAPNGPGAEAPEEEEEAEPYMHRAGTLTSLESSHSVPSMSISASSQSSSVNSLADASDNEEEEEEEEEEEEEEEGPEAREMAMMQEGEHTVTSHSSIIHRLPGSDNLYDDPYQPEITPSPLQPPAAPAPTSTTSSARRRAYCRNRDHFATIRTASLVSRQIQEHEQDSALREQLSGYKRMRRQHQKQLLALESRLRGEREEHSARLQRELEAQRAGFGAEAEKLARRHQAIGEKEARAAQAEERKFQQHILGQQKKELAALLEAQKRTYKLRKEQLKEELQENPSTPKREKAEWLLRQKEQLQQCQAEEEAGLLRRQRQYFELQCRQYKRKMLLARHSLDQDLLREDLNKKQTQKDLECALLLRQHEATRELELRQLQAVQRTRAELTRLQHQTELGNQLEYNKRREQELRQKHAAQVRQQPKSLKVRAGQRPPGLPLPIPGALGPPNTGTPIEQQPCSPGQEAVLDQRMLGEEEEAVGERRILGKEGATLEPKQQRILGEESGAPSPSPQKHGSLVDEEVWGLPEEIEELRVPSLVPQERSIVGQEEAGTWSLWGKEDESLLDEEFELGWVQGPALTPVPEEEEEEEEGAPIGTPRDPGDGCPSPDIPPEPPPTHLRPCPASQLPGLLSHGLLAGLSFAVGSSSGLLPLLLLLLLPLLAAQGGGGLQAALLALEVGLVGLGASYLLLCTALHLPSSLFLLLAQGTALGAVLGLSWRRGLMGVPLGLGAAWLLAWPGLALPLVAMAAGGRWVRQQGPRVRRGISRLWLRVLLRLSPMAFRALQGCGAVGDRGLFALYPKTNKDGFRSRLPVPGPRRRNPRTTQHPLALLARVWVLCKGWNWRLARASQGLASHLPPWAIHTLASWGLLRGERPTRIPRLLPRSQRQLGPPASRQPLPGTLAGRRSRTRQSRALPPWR
Experiment [6] addresses Ephrin type-A receptor 7 (Homo sapiens) (UniProt Q15375). Briefly: Inhibition of recombinant human EphA7 (613 to 909 residues) assessed as residual activity at 10 uM using KTFCGTPEYLAPEVRREPRILSEEEQEMFRDFDYIADWC as substrate at 40 mins in presence of [gamma-33ATP] by scintillation counting based radiometry assay relative to control.
The target of experiment [7] is Proto-oncogene tyrosine-protein kinase Src (Homo sapiens) (UniProt P12931). Briefly: Inhibition of recombinant human SRC (1 to 530 residues) assessed as residual activity at 10 uM using GGEEEEYFELVKK as substrate incubated for 40 mins in presence of [gamma33P]ATP by scintillation counting based radiometry assay relative to control.
Experiment [8] deals with Protein kinase C zeta type (Homo sapiens) (UniProt Q05513). The experiment can be described thus: Inhibition of recombinant human PKCzeta (2 to end residues) assessed as residual activity at 10 uM using ERMRPRKRQGSVRRRV as substrate incubated for 40 mins in presence of [gamma33P]ATP by scintillation counting based radiometry assay relative to control.
For experiment [9], the target named is Serine/threonine-protein kinase haspin (Homo sapiens) (UniProt Q8TF76). The experiment can be described thus: Inhibition of human Haspin (471 to end residues ) assessed as residual activity at 10 uM using RARTLSFAEPG as substrate after 40 mins by [gamma-33ATP] radiometric assay relative to control.
Experiment [10] deals with Tribbles homolog 2 (Homo sapiens) (UniProt Q92519). Briefly: Inhibition of recombinant full-length human TRB2 assessed as residual activity at 10 uM using RRRFRPASPLRGPPK as substrate incubated for 120 mins in presence of [gamma33P]ATP by scintillation counting based radiometry assay relative to control.
Experiment [11] deals with Serine/threonine-protein kinase Chk2 (Homo sapiens), O96017 [I157T]. The experiment can be described thus: Inhibition of recombinant human CHK2 I157T mutant (5 to end residues) assessed as residual activity at 10 uM using KKKVSRSGLYRSPSMPENLNRPR as substrate incubated for 40 mins in presence of [gamma-33ATP] by scintillation counting based radiometry assay relative to control.

The target in experiment [12] is Ephrin type-B receptor 4 (Homo sapiens) (UniProt P54760). The experiment can be described thus: Inhibition of recombinant human EphB4 (561 to end residues) assessed as residual activity at 10 uM using poly(Glu, Tyr) 4:1 as substrate at 40 mins in presence of [gamma-33ATP] by scintillation counting based radiometry assay relative to control.
Experiment [13] deals with Casein kinase I isoform gamma-3 (Homo sapiens), Q9Y6M4 [UNDEFINED MUTATION]. The experiment can be described thus: Inhibition of recombinant human CK1gamma3 K91E/R174G/E302D mutant (1 to 330 residues) assessed as residual activity at 10 uM using KRRRALS(p)VASLPGL as substrate incubated for 40 mins in presence of [gamma-33ATP] by scintillation counting based radiometry assay relative to control.

For experiment [14], the target named is Serine/threonine-protein kinase Nek9 (Homo sapiens) (UniProt Q8TD19). The experiment can be described thus: Inhibition of recombinant human NEK9 (1 to 324 residues) assessed as residual activity at 10 uM using myelin basic protein as substrate measured after 40 mins in presence of [gamma33P]ATP by scintillation counting based radiometry assay relative to control.
Serine/threonine-protein kinase Nek9 (Homo sapiens), sequence (Q8TD19 whole entry, the tested form may be a part): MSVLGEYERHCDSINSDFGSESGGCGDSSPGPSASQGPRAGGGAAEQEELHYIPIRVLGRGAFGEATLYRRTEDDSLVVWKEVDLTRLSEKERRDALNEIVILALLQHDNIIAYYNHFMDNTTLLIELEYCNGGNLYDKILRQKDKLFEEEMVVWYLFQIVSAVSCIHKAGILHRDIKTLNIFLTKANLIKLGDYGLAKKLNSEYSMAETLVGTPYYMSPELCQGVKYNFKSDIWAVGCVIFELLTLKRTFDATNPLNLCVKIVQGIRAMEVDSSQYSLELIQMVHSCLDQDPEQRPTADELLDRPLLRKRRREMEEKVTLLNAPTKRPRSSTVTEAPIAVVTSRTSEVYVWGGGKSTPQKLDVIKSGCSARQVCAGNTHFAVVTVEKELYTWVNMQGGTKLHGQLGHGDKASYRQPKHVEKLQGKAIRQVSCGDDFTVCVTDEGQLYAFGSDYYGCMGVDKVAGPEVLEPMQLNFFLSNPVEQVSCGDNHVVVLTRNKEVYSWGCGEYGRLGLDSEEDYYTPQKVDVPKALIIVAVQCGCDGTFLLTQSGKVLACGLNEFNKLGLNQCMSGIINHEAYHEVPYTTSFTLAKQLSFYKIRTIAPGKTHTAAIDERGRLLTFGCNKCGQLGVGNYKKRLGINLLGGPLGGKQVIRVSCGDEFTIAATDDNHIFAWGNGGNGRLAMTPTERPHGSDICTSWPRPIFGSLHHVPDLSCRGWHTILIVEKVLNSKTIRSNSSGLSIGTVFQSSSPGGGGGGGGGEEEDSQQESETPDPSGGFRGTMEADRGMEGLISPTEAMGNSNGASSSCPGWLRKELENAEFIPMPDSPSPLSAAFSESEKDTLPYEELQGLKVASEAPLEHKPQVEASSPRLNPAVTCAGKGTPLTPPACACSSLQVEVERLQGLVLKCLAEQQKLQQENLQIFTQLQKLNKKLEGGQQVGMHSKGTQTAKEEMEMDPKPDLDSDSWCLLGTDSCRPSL

Experiment [15] addresses Transcriptional coactivator YAP1 (Homo sapiens) (UniProt P46937). The experiment can be described thus: Induction of YAP nuclear translocation in human A549 cells at 10 uM incubated for 8 hrs by immunofluorescence based confocal microscopy. It counts as cell-based. An outline of the steps:
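A549-CTGF reporter cells were treated for 8 h at 10 µM, with 0.1% DMSO as vehicle control. Cells were then fixed, permeabilized and probed with anti-YAP antibody. DAPI stained the nuclei, and YAP localization was imaged by immunofluorescence.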

Experiment [16] deals with Tyrosine-protein kinase ABL1 (Homo sapiens) (UniProt P00519). Briefly: Inhibition of human ABL1 (27 to end residues) at 10 uM using EAIYAAPFAKKK as substrate incubated for 40 mins in presence of [gamma-33ATP] by scintillation counting based radiometry assay relative to control. Set-up: scale not given: the % may be the effect or the level left.
Tyrosine-protein kinase ABL1 (Homo sapiens), sequence (P00519 whole entry, the tested form may be a part): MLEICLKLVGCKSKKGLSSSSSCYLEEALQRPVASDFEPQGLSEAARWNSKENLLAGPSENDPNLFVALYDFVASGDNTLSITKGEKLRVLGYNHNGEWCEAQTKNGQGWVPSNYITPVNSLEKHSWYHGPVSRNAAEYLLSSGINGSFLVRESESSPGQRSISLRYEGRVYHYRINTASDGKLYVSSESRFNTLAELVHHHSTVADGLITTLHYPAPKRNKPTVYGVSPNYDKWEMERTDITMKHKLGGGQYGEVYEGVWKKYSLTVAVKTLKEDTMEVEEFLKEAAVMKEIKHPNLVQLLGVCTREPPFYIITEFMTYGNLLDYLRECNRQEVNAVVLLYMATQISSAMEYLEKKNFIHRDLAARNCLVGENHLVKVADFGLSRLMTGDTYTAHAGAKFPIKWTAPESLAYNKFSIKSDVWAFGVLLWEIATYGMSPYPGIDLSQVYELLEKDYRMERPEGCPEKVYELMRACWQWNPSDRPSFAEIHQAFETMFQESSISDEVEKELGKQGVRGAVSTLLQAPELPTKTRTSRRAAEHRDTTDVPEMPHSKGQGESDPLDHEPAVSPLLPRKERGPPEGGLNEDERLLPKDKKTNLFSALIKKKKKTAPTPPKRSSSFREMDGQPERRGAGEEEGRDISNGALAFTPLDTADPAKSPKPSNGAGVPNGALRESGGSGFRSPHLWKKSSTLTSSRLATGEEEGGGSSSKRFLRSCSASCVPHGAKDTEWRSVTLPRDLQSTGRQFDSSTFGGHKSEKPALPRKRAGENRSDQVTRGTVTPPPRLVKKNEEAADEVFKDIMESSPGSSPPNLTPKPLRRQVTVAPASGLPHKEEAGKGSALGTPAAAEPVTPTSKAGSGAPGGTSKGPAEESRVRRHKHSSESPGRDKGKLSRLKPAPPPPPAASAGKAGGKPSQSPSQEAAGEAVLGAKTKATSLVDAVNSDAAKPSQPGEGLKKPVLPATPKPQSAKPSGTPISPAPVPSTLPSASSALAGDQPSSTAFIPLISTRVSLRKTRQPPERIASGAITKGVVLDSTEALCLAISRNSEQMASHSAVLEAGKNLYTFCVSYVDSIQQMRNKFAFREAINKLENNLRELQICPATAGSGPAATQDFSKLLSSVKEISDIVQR
Experiment [17] deals with Serine/threonine-protein kinase 24 (Homo sapiens) (UniProt Q9Y6E0). The experiment can be described thus: Inhibition of recombinant human MST3 (1 to 304 residues) assessed as residual activity at 10 uM using ERMRPRKRQGSVR as substrate measured after 40 mins in presence of [gamma33P]ATP by scintillation counting based radiometry assay relative to control.
Experiment [18] deals with Rhodopsin kinase GRK7 (Homo sapiens) (UniProt Q8WTQ7). The experiment can be described thus: Inhibition of recombinant full length human GRK7 assessed as residual activity at 10 uM using casein as substrate at 40 mins in presence of [gamma-33ATP] by scintillation counting based radiometry assay relative to control.
Rhodopsin kinase GRK7 (Homo sapiens), sequence (Q8WTQ7 whole entry): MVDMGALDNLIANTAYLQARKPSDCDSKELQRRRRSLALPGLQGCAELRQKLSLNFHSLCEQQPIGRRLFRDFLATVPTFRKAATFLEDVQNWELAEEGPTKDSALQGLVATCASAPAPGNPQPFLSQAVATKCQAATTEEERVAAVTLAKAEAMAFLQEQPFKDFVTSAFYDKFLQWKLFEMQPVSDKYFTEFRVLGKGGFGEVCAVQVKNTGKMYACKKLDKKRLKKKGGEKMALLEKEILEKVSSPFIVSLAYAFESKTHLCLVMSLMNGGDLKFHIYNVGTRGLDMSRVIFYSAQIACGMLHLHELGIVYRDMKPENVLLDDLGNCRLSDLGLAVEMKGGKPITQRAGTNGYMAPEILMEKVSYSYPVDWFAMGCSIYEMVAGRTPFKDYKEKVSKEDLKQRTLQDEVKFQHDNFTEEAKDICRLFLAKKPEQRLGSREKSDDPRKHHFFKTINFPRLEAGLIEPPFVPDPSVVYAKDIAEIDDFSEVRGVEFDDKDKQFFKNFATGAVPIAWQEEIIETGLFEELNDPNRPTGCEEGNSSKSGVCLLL
Experiment [19] deals with Serine/threonine-protein kinase N2 (Homo sapiens) (UniProt Q16513). Briefly: Inhibition of recombinant human PRK2 (501 to end residues) assessed as residual activity at 10 uM using AKRRRLSSLRA as substrate incubated for 40 mins in presence of [gamma33P]ATP by scintillation counting based radiometry assay relative to control.

The structures appear in SMILES notation. The source made the active and inactive calls. No cut-off for these calls is given here.

Serine/threonine-protein kinase Nek7 (Homo sapiens), sequence (Q8TDX7 whole entry, looked up, the tested form may be a part): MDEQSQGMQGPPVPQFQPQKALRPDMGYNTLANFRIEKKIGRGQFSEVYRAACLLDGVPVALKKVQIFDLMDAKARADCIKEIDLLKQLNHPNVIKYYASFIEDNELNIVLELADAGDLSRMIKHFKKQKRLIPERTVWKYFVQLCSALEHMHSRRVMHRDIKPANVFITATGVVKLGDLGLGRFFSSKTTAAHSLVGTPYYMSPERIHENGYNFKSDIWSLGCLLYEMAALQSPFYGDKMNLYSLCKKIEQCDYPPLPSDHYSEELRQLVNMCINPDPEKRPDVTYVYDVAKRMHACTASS

In the case of `C[C@@H](c1ccccc1)n1nnc2cnc3ccc(-c4cnc5[nH]ccc5c4)cc3c21`, the Activity result was “Dose-dependent effect” in the experiment on A549; 77% in [1]; 70% in experiment [2]; 91% in experiment [3]; 102% in the experiment listed under Homo sapiens; 119% in [4]. The Activity was 85% in experiment [5]; 86% in experiment [6]; 15% in [7]; 84% in [8]; 51% in experiment [9]; 86% in [10]. In addition, the Activity in experiment [11] is 59%; in experiment [12] it was 71%; in [13], 45%; in experiment [14], 97%; in experiment [16], -4%; in experiment [17] it was 90%. Besides, the Activity was 90% in experiment [18] and 89% in [19]. Further, the result in experiment [15] was Active.
